In PMC10334013 (International Journal of Tryptophan Research : IJTR, 2023):

What was measured:
IL1B = format: cell-based, human; conditions: FLS co-treated with 0.5 ng/mL IL1β, 24 hours; TCDD 10 nM
How it was run: (§1)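 Primary human fibroblast-like synoviocytes from healthy donors, kept and treated in Synoviocyte Growth Medium. […] RNA was isolated and transcripts quantified by real-time qPCR relative to ACTB, normalised to TCDD (10 nM) and vehicle. Mean ± SEM; one-way ANOVA.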

EREG = format: cell-based, human; conditions: FLS co-treated with 0.5 ng/mL IL1β, 24 hours; TCDD 10 nM
How it was run: as §1

human AHR = biological target: T1, human AHR (Homo sapiens, UniProt P35869); assay: Human AHR-dependent luciferase reporter assay; format: cell-based; conditions: HepG2 40/6 luciferase reporter, 4 hours, normalized to 10 nM TCDD and VEH
T1 sequence (P35869 11-848): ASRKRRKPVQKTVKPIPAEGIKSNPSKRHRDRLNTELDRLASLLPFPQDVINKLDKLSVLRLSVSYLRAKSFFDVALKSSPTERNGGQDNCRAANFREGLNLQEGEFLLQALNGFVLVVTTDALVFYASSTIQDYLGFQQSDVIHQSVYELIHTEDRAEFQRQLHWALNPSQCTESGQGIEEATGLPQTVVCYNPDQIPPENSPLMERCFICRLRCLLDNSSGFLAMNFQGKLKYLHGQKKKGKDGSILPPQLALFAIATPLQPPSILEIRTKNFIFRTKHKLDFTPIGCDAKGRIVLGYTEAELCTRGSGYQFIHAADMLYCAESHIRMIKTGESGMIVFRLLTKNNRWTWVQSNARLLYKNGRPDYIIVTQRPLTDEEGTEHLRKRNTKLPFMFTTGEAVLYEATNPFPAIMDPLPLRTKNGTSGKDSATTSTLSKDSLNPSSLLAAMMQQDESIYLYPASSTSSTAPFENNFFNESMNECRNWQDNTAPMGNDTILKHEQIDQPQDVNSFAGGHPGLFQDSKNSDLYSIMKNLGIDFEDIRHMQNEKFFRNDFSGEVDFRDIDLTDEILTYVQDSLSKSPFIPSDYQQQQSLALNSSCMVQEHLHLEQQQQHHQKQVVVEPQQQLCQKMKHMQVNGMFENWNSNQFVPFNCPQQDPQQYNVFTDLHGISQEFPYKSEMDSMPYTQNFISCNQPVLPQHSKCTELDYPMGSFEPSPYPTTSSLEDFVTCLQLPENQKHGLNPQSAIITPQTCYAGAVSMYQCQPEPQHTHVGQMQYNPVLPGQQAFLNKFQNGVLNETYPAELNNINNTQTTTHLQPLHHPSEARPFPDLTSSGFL

AHR target gene, CYP1A1 = assay: CYP1A1 induction in Caco2 cells; format: cell-based, human; conditions: 4 hours, mean serum concentrations
mouse AHR = assay: Mouse AHR-dependent luciferase reporter assay; format: cell-based; conditions: Hepa 1.1 cells, 4 hours, mean concentrations measured in mouse sera
How it was run: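 Hepa 1.1 cells were grown in αMEM with 8% FBS and 1% penicillin-streptomycin, then seeded 24 h before treatment. […] Lysate luciferase was read by luminometer and compared with vehicle; one-way ANOVA.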

| Compound | EC25 (human AHR) [µM] | further results |
| --- | --- | --- |
| Clc1cc2c(cc1Cl)Oc1cc(Cl)c(Cl)cc1O2 [TCDD, 2,3,7,8-tetrachlorodibenzo-p-dioxin] | – | induction in IL1B expression (IL1B): 192 fold; induction in EREG expression (EREG): 27 fold |
| Nc1ccccc1C(=O)CC(N)C(=O)O (centres unmarked) [Kynurenine, kynurenine] | 1.76 | AHR activity (CYP1A1 transcripts by qPCR) versus vehicle (AHR target gene, CYP1A1): significantly different from the vehicle treatment; induction of luciferase activity relative to the vehicle treatment (mouse AHR): ~ 6 fold |
| O=C(O)CCc1c[nH]c2ccccc12 [Indole-3-propionic acid, indole-3-propionic acid] | 19.2 | – |

Second part, led by results:

| EC25 (human AHR) [µM] | Compound | further results |
| --- | --- | --- |
| 0.0408 | O=C(O)c1cc(=O)c2ccccc2[nH]1 [Kynurenic acid, kynurenic acid] | – |
| 25.9 | O=C(O)C(O)Cc1c[nH]c2ccccc12 (centres unmarked) [Indole-3-lactic acid, indole-3-lactic acid] | – |
